Results published in ChEMBL document CHEMBL2417509, “Synthesis and biological evaluation of prodigiosene conjugates of porphyrin, estrone and 4-hydroxytamoxifen” (2013).
Activity calls are given as the source filed them. The calls are words filed in the database; no cut-off is given here.

Legend:
Type in all cases: functional
HT-29 = test: Cytotoxicity against human HT-29 cells after 2 days by sulforhodamine B assay; settings: HT-29, 48 h
How it was run: (§1)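 NCI60 multi-dose screen, 59 human tumour lines available. Cells exposed to compound across a 5-log mol/L concentration range for 2 days, then fixed and stained with sulphorhodamine B, optical density read. Growth inhibition calculated against time-zero control and untreated cells. GI50 derived from the dose series, average of two replicates.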

OVCAR-4 = test: Cytotoxicity against human OVCAR4 cells after 2 days by sulforhodamine B assay; how it was run: as §1
TK-10 = test: Cytotoxicity against human TK10 cells after 2 days by sulforhodamine B assay; settings: TK-10, 48 h
How it was run: (§2)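 NCI DTP NCI60 multi-dose screen (59 human tumour lines available). Cells exposed to compound over a 5-log mol/L concentration range for 2 days, then fixed and stained with sulphorhodamine B, with optical density read. Growth inhibition calculated relative to time-zero cells and untreated cells, giving GI50 (half-maximal growth inhibition concentration). Average of two replicates.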

K562 = test: Cytotoxicity against human K562 cells after 2 days by sulforhodamine B assay; settings: K562, 48 h; how it was run: as §1
HCC 2998 = test: Cytotoxicity against human HCC2998 cells after 2 days by sulforhodamine B assay; settings: HCC 2998, 48 h; how it was run: as §1
MCF7 = test: Cytotoxicity against human MCF7 cells after 2 days by sulforhodamine B assay; settings: MCF7, 48 h; how it was run: as §1
NCI-H522 = test: Cytotoxicity against human NCI-H522 cells after 2 days by sulforhodamine B assay; settings: NCI-H522, 48 h; how it was run: as §1
RPMI-8226 = test: Cytotoxicity against human RPMI8226 cells after 2 days by sulforhodamine B assay; settings: RPMI-8226, 48 h; how it was run: as §1
LOX IMVI = test: Cytotoxicity against human LOXIMVI cells after 2 days by sulforhodamine B assay; settings: 48 h; how it was run: as §1
MOLT-4 = test: Cytotoxicity against human MOLT4 cells after 2 days by sulforhodamine B assay; settings: MOLT-4, 48 h; how it was run: as §1
A498 = test: Cytotoxicity against human A498 cells after 2 days by sulforhodamine B assay; settings: A498, 48 h; how it was run: as §1
HL-60(TB) = test: Cytotoxicity against human HL-60(TB) cells after 2 days by sulforhodamine B assay; settings: HL-60, 48 h
How it was run: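 NCI60 multi-dose screen: cells exposed to compound over a 5-log mol/L concentration range for 2 days, then fixed and stained with sulphorhodamine B and optical density read. Growth inhibition calculated relative to time-zero control and untreated cells; GI50 reported as average of two replicates.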

[1] = Cytotoxicity against human Hs578T cells after 2 days by sulforhodamine B assay; settings: Hs-578T, 48 h; how it was run: as §1
SNB-19 = test: Cytotoxicity against human SNB19 cells after 2 days by sulforhodamine B assay; settings: SNB-19, 48 h; how it was run: as §2
MDA-MB-231 = test: Cytotoxicity against human MDA-MB-231 cells after 2 days by sulforhodamine B assay; settings: MDA-MB-231, 48 h; how it was run: as §1
M14 = test: Cytotoxicity against human M14 cells after 2 days by sulforhodamine B assay; settings: M14, 48 h; how it was run: as §1
BT-549 = test: Cytotoxicity against human BT549 cells after 2 days by sulforhodamine B assay; settings: BT-549, 48 h; how it was run: as §1
COLO 205 = test: Cytotoxicity against human COLO205 cells after 2 days by sulforhodamine B assay; settings: COLO 205, 48 h; how it was run: as §1
NCI-H23 = test: Cytotoxicity against human NCI-H23 cells after 2 days by sulforhodamine B assay; settings: NCI-H23, 48 h; how it was run: as §1
ACHN = test: Cytotoxicity against human ACHN cells after 2 days by sulforhodamine B assay; settings: 48 h; how it was run: as §1
SR = test: Cytotoxicity against human SR cells after 2 days by sulforhodamine B assay; settings: 48 h; how it was run: as §2
CCRF-CEM = test: Cytotoxicity against human CCRF-CEM cells after 2 days by sulforhodamine B assay; settings: 48 h; how it was run: as §1
SW-620 = test: Cytotoxicity against human SW620 cells after 2 days by sulforhodamine B assay; settings: SW-620, 48 h; how it was run: as §2
786-0 = test: Cytotoxicity against human 786-0 cells after 2 days by sulforhodamine B assay; settings: 786-0, 48 h; how it was run: as §1
SK-MEL-5 = test: Cytotoxicity against human SK-MEL-5 cells after 2 days by sulforhodamine B assay; settings: SK-MEL-5, 48 h; how it was run: as §1
HOP-92 = test: Cytotoxicity against human HOP92 cells after 2 days by sulforhodamine B assay; settings: HOP-92, 48 h; how it was run: as §1
A549 = test: Cytotoxicity against human A549/ATCC cells after 2 days by sulforhodamine B assay; settings: A549, 48 h; how it was run: as §1
SF-268 = test: Cytotoxicity against human SF268 cells after 2 days by sulforhodamine B assay; settings: SF-268, 48 h; how it was run: as §1
RXF 393 = test: Cytotoxicity against human RXF393 cells after 2 days by sulforhodamine B assay; settings: RXF 393, 48 h; how it was run: as §1
MDA-MB-468 = test: Cytotoxicity against human MDA-MB-468 cells after 2 days by sulforhodamine B assay; settings: MDA-MB-468, 48 h; how it was run: as §1
[2] = read-out: LC50 (the source's name)

CC/C(=C(/c1ccc(OCCN(C)C)cc1)c1ccc(OC(=O)CCCCCCCCC(=O)C2=C(C)/C(=C/c3[nH]c(-c4ccc[nH]4)cc3OC)N=C2C)cc1)c1ccccc1
GI50 (HT-29): 5.13 µM | LC50 (HT-29): > 100 µM | TGI (HT-29): > 100 µM | Activity (OVCAR-4): inactive | LC50 (concentration killing 50% of cells) (OVCAR-4; OVCAR-4, 48 h): > 100 µM | TGI (OVCAR-4; OVCAR-4, 48 h): > 100 µM | GI50 (TK-10): 20.9 µM | LC50 (TK-10): > 100 µM | TGI (TK-10): > 100 µM | GI50 (K562): 4.57 µM | LC50 (concentration killing 50% of cells) (K562): > 100 µM | TGI (K562): > 100 µM | GI50 (HCC 2998): > 100 µM | LC50 (50% lethal concentration) (HCC 2998): > 100 µM | TGI (HCC 2998): > 100 µM | GI50 (MCF7): 0.16 µM | LC50 (concentration giving 50% net cell kill) (MCF7): > 100 µM | TGI (MCF7): 11 µM | GI50 (NCI-H522): 21.4 µM | LC50 (NCI-H522): > 100 µM | TGI (NCI-H522): > 100 µM | GI50 (RPMI-8226): 3.72 µM | LC50 (concentration killing 50% of cells present at time zero) (RPMI-8226): > 100 µM | TGI (RPMI-8226): > 100 µM | GI50 (LOX IMVI): 2.34 µM | LC50 (LOX IMVI): 27.5 µM | TGI (LOX IMVI): 5.89 µM | GI50 (MOLT-4): 5.13 µM | TGI (MOLT-4): > 100 µM | CC50 (MOLT-4; [2]): > 100 µM | GI50 (A498): 15.1 µM | LC50 (A498): > 100 µM | TGI (A498): 72.4 µM | GI50 (HL-60(TB)): 12.3 µM | TGI (HL-60(TB)): > 100 µM | CC50 (HL-60(TB); [2]): > 100 µM | GI50 [1]: 4.79 µM | TGI [1]: 85.1 µM | CC50 [1, 2]: > 100 µM | GI50 (SNB-19): 6.31 µM | TGI (SNB-19): > 100 µM | CC50 (SNB-19; [2]): > 100 µM | GI50 (MDA-MB-231): 3.39 µM | LC50 (MDA-MB-231): > 100 µM | TGI (MDA-MB-231): 18.2 µM | GI50 (M14): 2.14 µM | TGI (M14): 4.47 µM | CC50 (M14; [2]): 9.33 µM | GI50 (BT-549): 5.25 µM | LC50 (concentration killing 50% of cells present at time zero) (BT-549): > 100 µM | TGI (BT-549): > 100 µM | GI50 (COLO 205): 8.13 µM | LC50 (concentration killing 50% of cells) (COLO 205): > 100 µM | TGI (COLO 205): 77.6 µM | GI50 (NCI-H23): 47.9 µM | LC50 (concentration killing 50% of cells) (NCI-H23): > 100 µM | TGI (NCI-H23): > 100 µM | GI50 (ACHN): 7.76 µM | LC50 (concentration killing 50% of cells) (ACHN): > 100 µM | TGI (ACHN): > 100 µM | GI50 (SR): 4.07 µM | LC50 (concentration giving 50% net cell kill) (SR): > 100 µM | TGI (SR): > 100 µM | GI50 (CCRF-CEM): 0.76 µM | TGI (CCRF-CEM): > 100 µM | CC50 (CCRF-CEM; [2]): > 100 µM | GI50 (SW-620): 3.72 µM | LC50 (concentration killing 50% of cells) (SW-620): 56.2 µM | TGI (SW-620): 14.1 µM | GI50 (786-0): 5.25 µM | LC50 (concentration killing 50% of cells) (786-0): > 100 µM | TGI (786-0): > 100 µM | GI50 (SK-MEL-5): 1.62 µM | LC50 (concentration killing 50% of cells) (SK-MEL-5): 6.46 µM | TGI (SK-MEL-5): 3.24 µM | GI50 (HOP-92): 1.95 µM | CC50 (HOP-92; [2]): > 100 µM | GI50 (A549): 4.17 µM | LC50 (concentration giving 50% net cell kill) (A549): > 100 µM | TGI (A549): > 100 µM | GI50 (SF-268): 6.61 µM | LC50 (concentration killing 50% of cells) (SF-268): > 100 µM | TGI (SF-268): > 100 µM | GI50 (RXF 393): 13.8 µM | LC50 (concentration killing 50% of cells) (RXF 393): > 100 µM | TGI (RXF 393): > 100 µM | GI50 (MDA-MB-468): 3.63 µM | LC50 (MDA-MB-468): > 100 µM | TGI (MDA-MB-468): > 100 µM
